From ChEMBL document CHEMBL3271988, “Nitrogen analogues of 1,4-benzoquinones. Activities against the ascitic sarcoma 180 of mice” (J Med Chem, 1978)
The source made the active and inactive calls. No cut-off for these calls is given here.

Tests used:
Sarcoma-180 [1] = assay: Antitumor activity against mouse Sarcoma 180 cells allografted in Swiss mouse at 10 mg/kg, ip three doses were given at 24 hrs interval starting 24 hrs after allograft injection relative to control; format: functional; settings: route intraperitoneal
How it was run: (§1)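 Swiss mice received 10^6 ascitic sarcoma 180 cells ip, then three ip doses 24 h apart starting at 24 h. Controls got isotonic salt solution on the same schedule. T/C% is mean survival time of treated over controls (6 mice per group).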

Sarcoma-180 [2] = assay: Antitumor activity against mouse Sarcoma 180 cells allografted in Swiss mouse assessed as weight gain at 10 mg/kg, ip three doses were given at 24 hrs interval starting 24 hrs after allograft injection measured after 3 days relative to control; format: functional; settings: route intraperitoneal
How it was run: (§2)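 Ascitic sarcoma 180 model in Swiss mice: 10^6 cells ip, then three ip doses at 24-h intervals beginning 24 h later. Mice were weighed 1 day after cell injection and again 3 days later (24 h after the third dose). Percent weight gain of treated mice was compared with saline-treated controls on the same schedule.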

[3] = Redox potential of the compound in alcohol-water solution; settings: buffer
Sarcoma-180 [4] = assay: Antitumor activity against mouse Sarcoma 180 cells allografted in Swiss mouse assessed as survival time at 10 mg/kg, ip three doses were given at 24 hrs interval starting 24 hrs after allograft injection relative to control; format: functional; settings: route intraperitoneal
How it was run: (§3)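 Swiss mice inoculated ip with 10^6 ascitic sarcoma 180 cells. Compound given ip daily ×3 at 24-h intervals, starting 24 h after inoculation. Controls received isotonic saline on the same schedule; 6 mice per group. Mice alive at 60 days counted as 60 days in mean survival (±SD).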

Sarcoma-180 [5] = assay: Antitumor activity against mouse Sarcoma 180 cells allografted in Swiss mouse assessed as survival at 10 mg/kg, ip three doses were given at 24 hrs interval starting 24 hrs after allograft injection measured after 5 days; format: functional, organism-based; parameters: dose 10 mg/kg
How it was run: (§4)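 Swiss mice were injected ip with 10^6 ascitic sarcoma 180 cells. Three daily ip doses followed, the first 24 h after cell injection. The read-out was the number of mice surviving at 5 days, out of 6 treated.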

[6] = Half life of the compound in water at pH 7 at 25 degC by spectrophotometry; format: physicochemical
How it was run: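 Compound dissolved in absolute ethanol, then diluted into 0.01 M Tris buffer brought to pH 7 with HCl, 25 °C. Absorbance at λmax followed over hours or days; log absorbance vs time fitted by least squares, rate constant and half-time taken from the slope.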

Sarcoma-180 [7] = assay: Antitumor activity against mouse Sarcoma 180 cells allografted in Swiss mouse assessed as cure at 10 mg/kg, ip three doses were given at 24 hrs interval starting 24 hrs after allograft injection measured after 60 days; format: functional, organism-based; parameters: dose 10 mg/kg
How it was run: (§5)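 Swiss mice given 10^6 ascitic sarcoma 180 cells ip. Starting 24 h later, three ip doses were given 24 h apart. Controls got isotonic salt solution on the same schedule. A cure was a mouse alive with no evidence of cancer cells 60 days after cell injection, reported per 6 mice.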

[8] = Acute toxicity in single ip dosed Swiss mouse assessed as death up to 5 days; format: organism-based; settings: in vivo
How it was run: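 Male Swiss mice given one ip dose. LD50 taken as the single dose killing 50% of animals within 5 days.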

Sarcoma-180 [9] = assay: Antitumor activity against mouse Sarcoma 180 cells allografted in Swiss mouse assessed as cure at 20 mg/kg, ip three doses were given at 24 hrs interval starting 24 hrs after allograft injection measured after 60 days; format: functional, organism-based; parameters: dose 20 mg/kg; how it was run: as §5
Sarcoma-180 [10] = assay: Antitumor activity against mouse Sarcoma 180 cells allografted in Swiss mouse assessed as weight gain at 20 mg/kg, ip three doses were given at 24 hrs interval starting 24 hrs after allograft injection measured after 3 days relative to control; format: functional; settings: route intraperitoneal; how it was run: as §2
Sarcoma-180 [11] = assay: Antitumor activity against mouse Sarcoma 180 cells allografted in Swiss mouse assessed as survival time at 20 mg/kg, ip three doses were given at 24 hrs interval starting 24 hrs after allograft injection relative to control; format: functional; settings: route intraperitoneal; how it was run: as §3
Sarcoma-180 [12] = assay: Antitumor activity against mouse Sarcoma 180 cells allografted in Swiss mouse assessed as survival at 20 mg/kg, ip three doses were given at 24 hrs interval starting 24 hrs after allograft injection measured after 5 days; format: functional, organism-based; parameters: dose 20 mg/kg; how it was run: as §4
Sarcoma-180 [13] = assay: Antitumor activity against mouse Sarcoma 180 cells allografted in Swiss mouse at 20 mg/kg, ip three doses were given at 24 hrs interval starting 24 hrs after allograft injection relative to control; format: functional; settings: route intraperitoneal; how it was run: as §1
Sarcoma-180 [14] = assay: Antitumor activity against mouse Sarcoma 180 cells allografted in Swiss mouse assessed as survival at 3 mg/kg, ip three doses were given at 24 hrs interval starting 24 hrs after allograft injection measured after 5 days; format: functional, organism-based; parameters: dose 3 mg/kg; how it was run: as §4
Sarcoma-180 [15] = assay: Antitumor activity against mouse Sarcoma 180 cells allografted in Swiss mouse assessed as survival time at 3 mg/kg, ip three doses were given at 24 hrs interval starting 24 hrs after allograft injection relative to control; format: functional; settings: route intraperitoneal; how it was run: as §3
Sarcoma-180 [16] = assay: Antitumor activity against mouse Sarcoma 180 cells allografted in Swiss mouse at 3 mg/kg, ip three doses were given at 24 hrs interval starting 24 hrs after allograft injection relative to control; format: functional; settings: route intraperitoneal; how it was run: as §1
Sarcoma-180 [17] = assay: Antitumor activity against mouse Sarcoma 180 cells allografted in Swiss mouse assessed as weight gain at 3 mg/kg, ip three doses were given at 24 hrs interval starting 24 hrs after allograft injection measured after 3 days relative to control; format: functional; settings: route intraperitoneal; how it was run: as §2
Sarcoma-180 [18] = assay: Antitumor activity against mouse Sarcoma 180 cells allografted in Swiss mouse at 30 mg/kg, ip three doses were given at 24 hrs interval starting 24 hrs after allograft injection relative to control; format: functional; settings: route intraperitoneal; how it was run: as §1
Sarcoma-180 [19] = assay: Antitumor activity against mouse Sarcoma 180 cells allografted in Swiss mouse assessed as survival time at 30 mg/kg, ip three doses were given at 24 hrs interval starting 24 hrs after allograft injection relative to control; format: functional; settings: route intraperitoneal; how it was run: as §3
Sarcoma-180 [20] = assay: Antitumor activity against mouse Sarcoma 180 cells allografted in Swiss mouse assessed as cure at 30 mg/kg, ip three doses were given at 24 hrs interval starting 24 hrs after allograft injection measured after 60 days; format: functional, organism-based; parameters: dose 30 mg/kg; how it was run: as §5
Sarcoma-180 [21] = assay: Antitumor activity against mouse Sarcoma 180 cells allografted in Swiss mouse assessed as weight gain at 30 mg/kg, ip three doses were given at 24 hrs interval starting 24 hrs after allograft injection measured after 3 days relative to control; format: functional; settings: route intraperitoneal; how it was run: as §2
Sarcoma-180 [22] = assay: Antitumor activity against mouse Sarcoma 180 cells allografted in Swiss mouse assessed as survival at 30 mg/kg, ip three doses were given at 24 hrs interval starting 24 hrs after allograft injection measured after 5 days; format: functional, organism-based; parameters: dose 30 mg/kg; how it was run: as §4
Sarcoma-180 [23] = assay: Antitumor activity against mouse Sarcoma 180 cells allografted in Swiss mouse assessed as weight gain at 15 mg/kg, ip three doses were given at 24 hrs interval starting 24 hrs after allograft injection measured after 3 days relative to control; format: functional; settings: route intraperitoneal; how it was run: as §2
Sarcoma-180 [24] = assay: Antitumor activity against mouse Sarcoma 180 cells allografted in Swiss mouse at 15 mg/kg, ip three doses were given at 24 hrs interval starting 24 hrs after allograft injection relative to control; format: functional; settings: route intraperitoneal; how it was run: as §1
Sarcoma-180 [25] = assay: Antitumor activity against mouse Sarcoma 180 cells allografted in Swiss mouse assessed as survival time at 15 mg/kg, ip three doses were given at 24 hrs interval starting 24 hrs after allograft injection relative to control; format: functional; settings: route intraperitoneal; how it was run: as §3
Sarcoma-180 [26] = assay: Antitumor activity against mouse Sarcoma 180 cells allografted in Swiss mouse assessed as survival at 15 mg/kg, ip three doses were given at 24 hrs interval starting 24 hrs after allograft injection measured after 5 days; format: functional, organism-based; parameters: dose 15 mg/kg; how it was run: as §4
Sarcoma-180 [27] = assay: Antitumor activity against mouse Sarcoma 180 cells allografted in Swiss mouse assessed as cure at 15 mg/kg, ip three doses were given at 24 hrs interval starting 24 hrs after allograft injection measured after 60 days; format: functional, organism-based; parameters: dose 15 mg/kg; how it was run: as §5

## O=C1C(Cl)=CC(=NCl)C=C1Cl
Sarcoma-180 [1]
  T/C: 220%
Sarcoma-180 [2]
  Activity: -14.2%
[3]
  Redox potential: 0.659 V
Sarcoma-180 [4]
  Survival: 25.3 days
Sarcoma-180 [5]
  Activity: Active
[6]
  half-life: 1.67 days
Sarcoma-180 [7]
  Activity: inactive
[8]
  LD50 at 120 h: 20 mg/kg

## CN(C)c1ccc(/N=C2/C=CC(=O)C(Cl)=C2)cc1
Sarcoma-180 [9]
  Activity: inactive
Sarcoma-180 [10]
  Activity: 9%
[3]
  Redox potential: 0.658 V
Sarcoma-180 [11]
  Survival: 33.3 days
Sarcoma-180 [12]
  Activity: Active
[6]
  half-life: 19.9 days
Sarcoma-180 [13]
  T/C: 256%
[8]
  LD50 at 120 h: 100 mg/kg

## CC(=O)NC1=C/C(=N\c2ccc(N(C)C)cc2)C=CC1=O
[3]
  Redox potential: 0.58 V
Sarcoma-180 [14]
  Activity: Active
Sarcoma-180 [15]
  Survival: 26.8 days
Sarcoma-180 [16]
  T/C: 194%
[8]
  LD50 at 120 h: 70 mg/kg
Sarcoma-180 [17]
  Activity: 4.3%

## CN(C)c1ccc(N=C2C=CC(=O)C=C2)cc1
Sarcoma-180 [18]
  T/C: 132%
[3]
  Redox potential: 0.628 V
Sarcoma-180 [19]
  Survival: 19.2 days
Sarcoma-180 [20]
  Activity: inactive
Sarcoma-180 [21]
  Activity: -0.9%
[6]
  half-life: 29.2 days
Sarcoma-180 [22]
  Activity: Active
[8]
  LD50 at 120 h: 80 mg/kg

## O=C1C=CC(=Nc2ccc([O-])cc2)C=C1.[Na+]
Sarcoma-180 [23]
  Activity: -2.2%
Sarcoma-180 [24]
  T/C: 214%
Sarcoma-180 [25]
  Survival: 32.8 days
Sarcoma-180 [26]
  Activity: Active
[8]
  LD50 at 120 h: 50 mg/kg

## O=C1C=CC(=NBr)C=C1
Sarcoma-180 [23]
  Activity: -3.8%
Sarcoma-180 [24]
  T/C: 145%
[3]
  Redox potential: 0.518 V
Sarcoma-180 [25]
  Survival: 15.5 days
Sarcoma-180 [26]
  Activity: Active
Sarcoma-180 [27]
  Activity: inactive
[8]
  LD50 at 120 h: 40 mg/kg
